Data on ten molecules can be found in ChEMBL document CHEMBL3227921, “Synthetic antagonists of in vivo responses by the rat uterus to oxytocin” (J Med Chem, 1979).

The target in assay [1] is T1, Oxytocin receptor (Rattus norvegicus, UniProt P70536).
T1 sequence (P70536 whole entry): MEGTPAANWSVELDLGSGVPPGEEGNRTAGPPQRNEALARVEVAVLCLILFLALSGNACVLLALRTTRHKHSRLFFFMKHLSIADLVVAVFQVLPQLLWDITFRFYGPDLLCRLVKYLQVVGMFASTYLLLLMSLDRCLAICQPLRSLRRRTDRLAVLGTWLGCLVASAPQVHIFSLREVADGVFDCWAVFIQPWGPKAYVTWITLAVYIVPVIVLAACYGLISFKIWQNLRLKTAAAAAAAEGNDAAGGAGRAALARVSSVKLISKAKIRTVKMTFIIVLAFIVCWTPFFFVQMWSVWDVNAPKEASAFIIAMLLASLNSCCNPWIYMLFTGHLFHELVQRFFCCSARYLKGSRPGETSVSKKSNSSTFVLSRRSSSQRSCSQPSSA
As to the kind of experiment: Antagonist activity at oxytocin receptor in rat uterus pretreated with diethylstilbestrol compound treated 1 min prior to oxytocin addition. Type of assay: tissue-based. The following applies: read-out: pA2 (converted). In a few lines:
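Isolated uterine horns from diethylstilbestrol-pretreated rats suspended in Munsick's solution without Mg2+. Isometric contractions recorded. Antagonist added to bath 1 min before agonist. pA2 calculated by Schild's method: negative log of the molar antagonist concentration that reduces the response to 2x units of agonist to the response to x units without antagonist. Mean ± SE over assay groups.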

A short description of assay [2]: (§1) Antagonist activity at rat vasopressin receptor. In a few lines: (§2)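 Anesthetized rats, vasopressor responses recorded per Dekanski. Antagonist injected 1 min before agonist. In vivo "pA2" estimated by the method of Dyckes et al., which assumes a volume of distribution for the injected antagonist. Mean ± SE over assay groups.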
For assay [3], the target named is T1, Oxytocin receptor. As to the kind of experiment: Antagonist activity at oxytocin receptor in rat uterus pretreated with diethylstilbestrol compound treated 1 min prior to oxytocin addition in presence of 0.5 mM Mg2+. Type of assay: tissue-based. The following applies: read-out: pA2 (converted). In a few lines:
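Uterine horns from rats pretreated with diethylstilbestrol, bathed in Munsick's solution containing 0.5 mM Mg2+. Isometric contractions recorded, with antagonist added 1 min ahead of agonist. Schild pA2 taken as negative log molar antagonist concentration reducing the 2x-agonist response to the x-unit response without antagonist. Mean ± SE, number of assay groups given.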

The subject of assay [4] is Rattus norvegicus. As to the kind of experiment: Antioxytocic activity in iv dosed rat uterus pretreated with diethylstilbestrol compound treated 1 min prior to oxytocin injection. Type of assay: functional, organism-based. The following applies: for Kb: read-out: pA2 (converted). In short, it runs like this: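 Anesthetized diethylstilbestrol-pretreated rats, modified Bisset uterus assay. Antagonist given intravenously 1 min before agonist. Read-out was integrated intrauterine pressure over 10 min after agonist injection. In vivo "pA2" estimated by the Dyckes et al. method; pA2 6.00 corresponds to 67 nmol/kg i.v. and 7.00 to 6.7 nmol/kg. Mean ± SE over assay groups.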

Assay [5] has as its target T2, Oxytocin receptor (Rattus norvegicus) (UniProt P70536).
T2 sequence (whole entry): T1 sequence (P70536 whole entry)
As to the kind of experiment: Partial agonist activity at oxytocin receptor in rat uterus pretreated with diethylstilbestrol compound treated 1 min prior to oxytocin addition in presence of 0.5 mM Mg2+.

The species named for assay [6] is Rattus norvegicus. The description is as §1. In short, it runs like this: as §2

Calls of active or inactive are those of the source. No cut-off for these calls is given here. Numbered stars: 1 amine (or outer) side, 2 acyl side, 3 side chain; on linkers, the order of the positions; unused ones are H or OH. Bridge positions count the residues as written; N and C are the ends. Square brackets hold non-standard residues; d marks the D form. Peptide text beside a SMILES is read from it. * marks the point of attachment. X1 = O=C(CC1(S[*:2])CCCCC1)[*:1]; X3 = CCC(CC)(CC(=O)[*:1])S[*:2]; X2 = CC(C)(CC(=O)[*:1])S[*:2]; X4 = NC(=O)NC(=O)CN*; Mpa = O=C(O)CCS

Turning to `COc1ccc(C[C@@H]2NC(=O)CC(C)(C)SSC[C@@H](C(=O)N3CCC[C@H]3C(=O)N[C@@H](CCCN=C(N)N)C(=O)NCC(N)=O)NC(=O)[C@H](CC(N)=O)NC(=O)[C@H](CCC(N)=O)NC(=O)[C@H](Cc3ccccc3)NC2=O)cc1` (Y(Me)FQNCPRG-NH2; linker N-5 via X2), the Kb in assay [1] is 24.5 nM.

By pA2 is commonly meant the negative logarithm of the molar antagonist concentration that doubles the agonist concentration needed for the same response. A lower pA2 goes with lower antagonist potency. On to `CC[C@H](C)[C@@H]1NC(=O)[C@H](Cc2ccc(OC)cc2)NC(=O)CC(C)(C)SSC[C@@H](C(=O)N2CCC[C@H]2C(=O)N[C@@H](CC(C)C)C(=O)NCC(N)=O)NC(=O)[C@H](CC(N)=O)NC(=O)[C@H](CCC(N)=O)NC1=O` (Y(Me)IQNCPLG-NH2; linker N-5 via X2), for which, in assay [2], the pA2 is 7.59. Further, the Kb in assay [3] is 15.8 nM; in assay [1], 17.4 nM; in assay [4], 138 nM.

`CC[C@H](C)[C@@H]1NC(=O)[C@H](Cc2ccc(OC)cc2)NC(=O)CC(C)(C)SSC[C@@H](C(=O)N2CCC[C@H]2C(=O)N[C@@H](CC(C)C)C(=O)NCC(N)=O)NC(=O)[C@H](CC(N)=O)NC(=O)[C@H]([C@@H](C)O)NC1=O` (Y(Me)ITNCPLG-NH2; linker N-5 via X2) registered a pA2 in assay [2] of 7.32. The results for the Kb in assay [3], in assay [1] and in assay [4] were 16.2 nM, 22.9 nM and 145 nM, respectively.

Take `CC[C@H](C)[C@@H]1NC(=O)[C@H](Cc2ccc(O)cc2)NC(=O)CC2(CCCCC2)SSC[C@@H](C(=O)N2CCC[C@H]2C(=O)N[C@@H](CC(C)C)C(=O)NCC(N)=O)NC(=O)[C@H](CC(N)=O)NC(=O)[C@H](CCC(N)=O)NC1=O` (YIQNCPLG-NH2; linker N-5 via X1): the Kb is 70.8 nM in assay [3], 24.5 nM in assay [1] and 224 nM in assay [4].

In the case of `CC[C@H](C)[C@@H]1NC(=O)[C@H](Cc2ccc(O)cc2)NC(=O)CC(C)(C)SSC[C@@H](C(=O)N2CCC[C@H]2C(=O)N[C@@H](CC(C)C)C(=O)NCC(N)=O)NC(=O)[C@H](CC(N)=O)NC(=O)[C@H](CCC(N)=O)NC1=O` (YIQNCPLG-NH2; linker N-5 via X2), the Kb in assay [3] is 2340 nM. The result in assay [5] was Active.

In assay [2], `CC[C@H](C)[C@@H]1NC(=O)[C@H](Cc2ccc(O)cc2)NC(=O)CC(CC)(CC)SSC[C@@H](C(=O)N2CCC[C@H]2C(=O)N[C@@H](CC(C)C)C(=O)NCC(N)=O)NC(=O)[C@H](CC(N)=O)NC(=O)[C@H](CCC(N)=O)NC1=O` (YIQNCPLG-NH2; linker N-5 via X3) came in with a pA2 of 6.83. The Kb in assay [3] was 151 nM; in assay [1], 28.2 nM; in assay [4] it was 631 nM.

Regarding `CC[C@H](C)[C@@H]1NC(=O)[C@H](Cc2ccc(O)cc2)NC(=O)CC2(CCCCC2)SSC[C@@H](C(=O)N2CCC[C@H]2C(=O)N[C@@H](CC(C)C)C(=O)NCC(N)=O)NC(=O)[C@H](CC(N)=O)NC(=O)[C@H]([C@@H](C)O)NC1=O` (YITNCPLG-NH2; linker N-5 via X1), the pA2 in assay [2] is listed as 5.86. Besides, the Kb in assay [3] was 15.5 nM; in assay [1] it was 12.3 nM; in assay [4], 115 nM.

Regarding `CC[C@H](C)[C@@H]1NC(=O)[C@H](Cc2ccc(O)cc2)NC(=O)CC(C)(C)SSC[C@@H](C(=O)N2CCC[C@H]2C(=O)N[C@@H](CC(C)C)C(=O)NCC(N)=O)NC(=O)[C@H](CC(N)=O)NC(=O)[C@H]([C@@H](C)O)NC1=O` (YITNCPLG-NH2; linker N-5 via X2), the pA2 in assay [2] is 6.67. Besides, the Kb was 589 nM in assay [3], 30.2 nM in assay [1] and 490 nM in assay [4]. Besides, the outcome in assay [5] was Active.

In assay [2], `CC[C@H](C)[C@@H]1NC(=O)[C@H](Cc2ccc(O)cc2)NC(=O)CC(CC)(CC)SSC[C@@H](C(=O)N2CCC[C@H]2C(=O)N[C@@H](CC(C)C)C(=O)NCC(N)=O)NC(=O)[C@H](CC(N)=O)NC(=O)[C@H]([C@@H](C)O)NC1=O` (YITNCPLG-NH2; linker N-5 via X3) displayed a pA2 of 6.3. In addition, the Kb in assay [3] was 43.7 nM; in assay [1] it was 19.1 nM; in assay [4], 339 nM.

`CC[C@H](C)[C@@H]1NC(=O)[C@H](Cc2ccc(OC)cc2)NC(=O)CCSSC[C@@H](C(=O)N2CCC[C@H]2C(=O)N[C@@H](CC(C)C)C(=O)NCC(=O)NC(N)=O)NC(=O)[C@H](CC(N)=O)NC(=O)[C@H](CCC(N)=O)NC1=O` ([Mpa]Y(Me)IQNCPL-X4; disulfide 1-6): the outcome in assay [6] and in assay [4] was Active. Moreover, the Kb in assay [3] is 245 nM; in assay [1] it was 126 nM.
